Results taken from the M2OR odorant receptor database.
Where a chain is given by its changes, count along the chain named.

These molecules were tested against T1, OR2V2 (Homo sapiens) (UniProt Q96R30). Conditions: stereoisomer not certain.
T1 sequence (whole entry): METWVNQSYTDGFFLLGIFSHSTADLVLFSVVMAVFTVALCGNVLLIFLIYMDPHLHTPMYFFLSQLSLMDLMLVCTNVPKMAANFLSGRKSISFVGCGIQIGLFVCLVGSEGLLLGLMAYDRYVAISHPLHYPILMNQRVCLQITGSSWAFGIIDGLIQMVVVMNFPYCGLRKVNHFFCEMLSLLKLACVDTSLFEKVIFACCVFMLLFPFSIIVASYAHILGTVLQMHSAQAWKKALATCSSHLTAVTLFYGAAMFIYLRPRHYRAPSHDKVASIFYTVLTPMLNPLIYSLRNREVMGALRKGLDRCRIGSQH
Procedure, shortened: (§1)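 Each receptor–molecule pair is labelled responsive or non-responsive (inactive) according to whether the original authors judged the measured signal statistically different from baseline. The data were taken from the main text and supplementary material of published papers and checked for typos and inconsistencies. Assay methods differed by source, with transient luciferase assays in mammalian cell lines being common.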
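Further: active if original authors judged signal statistically different from baseline.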

Row | SMILES | odorant receptor agonist call
1 | CCC1OC(C)=C(O)C1=O (stereo unspecified) | inactive
2 | CCCCC(S)C(C)CO (stereo unspecified) | inactive
3 | CCCC(S)CCOC(C)=O (stereo unspecified) | inactive
4 | CCC1OC(=O)C(O)=C1C (stereo unspecified) | inactive
5 | CC1=C(O)C(=O)OC1C (stereo unspecified) | inactive
6 | CCCCCC(S)C(C)CO (stereo unspecified) | inactive
7 | CCCCCCC=CCCC=O | inactive
8 | CC(CO)CS (stereo unspecified) | inactive
9 | Cc1cnc(C)c(C)n1 | inactive
10 | CC1=C(O)C(=O)C(C)O1 (stereo unspecified) | inactive
11 | CC(=O)c1c(C)c([N+](=O)[O-])c(C(C)(C)C)c([N+](=O)[O-])c1C | inactive
12 | CC1=NC(C)C(C)S1 (stereo unspecified) | inactive
13 | CCCCCC(=O)C(C)C(C)=O (stereo unspecified) | inactive
14 | CC1CCCCCCCCCCCCC(=O)C1 (stereo unspecified) | inactive
15 | CCC(S)C(C)CO (stereo unspecified) | inactive

These molecules were tested against T2, OR2W1 (Homo sapiens) (UniProt Q9Y3N9). Conditions: stereoisomer not certain.
T2 sequence (whole entry): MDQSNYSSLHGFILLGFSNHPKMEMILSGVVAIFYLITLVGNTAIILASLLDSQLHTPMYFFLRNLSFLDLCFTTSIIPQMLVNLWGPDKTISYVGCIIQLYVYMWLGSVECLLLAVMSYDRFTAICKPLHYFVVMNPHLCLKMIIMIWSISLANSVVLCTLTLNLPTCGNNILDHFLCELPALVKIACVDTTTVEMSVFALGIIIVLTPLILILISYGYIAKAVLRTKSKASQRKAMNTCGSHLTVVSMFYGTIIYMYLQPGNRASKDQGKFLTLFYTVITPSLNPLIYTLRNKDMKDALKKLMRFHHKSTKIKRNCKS
Procedure, shortened: as §1

Row | SMILES | odorant receptor agonist call
16 | O=C(O)CCc1ccccc1 | inactive
17 | CCC1OC(C)=C(O)C1=O (stereo unspecified) | inactive
18 | CCCCC(S)C(C)CO (stereo unspecified) | inactive
19 | CCCC(S)CCOC(C)=O (stereo unspecified) | active
20 | CCC(C)C=O (stereo unspecified) | inactive
21 | CCc1ccc(O)c(OC)c1 | inactive
22 | CCC1OC(=O)C(O)=C1C (stereo unspecified) | inactive
23 | CCCCCC1=C(C)CCC1=O | active
24 | Cc1ccc(O)cc1 | inactive
25 | C=C1CCC2CC1C2(C)C (stereo unspecified) | inactive
26 | C=CCSC | inactive
27 | CC(=O)C=CC1=C(C)CCCC1(C)C | inactive
28 | CC(=O)O | inactive
29 | CC1=C(O)C(=O)OC1C (stereo unspecified) | inactive
30 | CC=CC(=O)C1=C(C)CCCC1(C)C | inactive
31 | CCCCCC(S)C(C)CO (stereo unspecified) | inactive
32 | CCCCCCC=CCCC=O | inactive

Row | SMILES | odorant receptor agonist call
33 | CC(CO)CS (stereo unspecified) | inactive
34 | C=C(C)C1CCC(C)C(=O)C1 (stereo unspecified) | active
35 | Cc1cnc(C)c(C)n1 | inactive
36 | CCCCC(=O)CC | active
37 | CCC(=O)C(=O)CC | active
38 | COc1nccnc1CC(C)C | inactive
39 | CCCC(C)=O | inactive
40 | CC1=C(O)C(=O)C(C)O1 (stereo unspecified) | inactive
41 | CC(=O)c1c(C)c([N+](=O)[O-])c(C(C)(C)C)c([N+](=O)[O-])c1C | inactive
42 | CCCCCCCO | active
43 | CCCCCCCCC=CC=O | inactive
44 | CC1=NC(C)C(C)S1 (stereo unspecified) | inactive
45 | CCCCCC(=O)C(C)C(C)=O (stereo unspecified) | inactive
46 | CC1CCCCCCCCCCCCC(=O)C1 (stereo unspecified) | inactive
47 | CCC(S)C(C)CO (stereo unspecified) | inactive
48 | CCOC(C)=O | inactive

The molecules below were run on T3, OR2W1 G96V. Conditions: stereoisomer not certain.
T3 sequence (whole entry): T2 sequence (whole entry) with G96V
Procedure, shortened: as §1

Row | SMILES | odorant receptor agonist call
49 | CCC1OC(C)=C(O)C1=O (stereo unspecified) | inactive
50 | CCCC(S)CCOC(C)=O (stereo unspecified) | active
51 | CCC1OC(=O)C(O)=C1C (stereo unspecified) | inactive
52 | CC1=C(O)C(=O)OC1C (stereo unspecified) | inactive
53 | CCCCCCC=CCCC=O | inactive
54 | Cc1cnc(C)c(C)n1 | inactive
55 | CC1=C(O)C(=O)C(C)O1 (stereo unspecified) | inactive
56 | CC1=NC(C)C(C)S1 (stereo unspecified) | inactive
